Holding throughout (format): functional
Test [1] concerns the target Beta-2 adrenergic receptor (Rattus norvegicus) (UniProt P10608). In words: Agonist activity at beta2 adrenergic receptor in rat L6 cell lysate assessed as increase in intracellular 2-deoxyglucose uptake at 0.1 to 100 uM preincubated for 4 hrs followed by 2-deoxyglucose measured after 20 mins by fluorescence-based enzymatic assay relative to control. The method, boiled down:
(§1)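 L6 rat myoblasts (JCRB9081) were grown in DMEM with 10% FBS at 37°C under 10% CO2. At confluence they were differentiated in DMEM with 2% horse serum for 6–8 days. Cells were serum-starved, then exposed to sample in serum-free DMEM for 4 h, with 100 nM insulin as the positive control. They were rinsed in KRPH buffer pH 7.4 and given 1 mM 2-deoxyglucose for 20 min. After washing, cells were lysed in 0.05 M NaOH and lysate 2-deoxyglucose was quantified enzymatically by fluorescence.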

The target is the same in test [2]. The test is described as follows: Agonist activity at beta2 adrenergic receptor in rat L6 cell lysate assessed as increase in intracellular 2-deoxyglucose uptake at 0.5 to 100 uM preincubated for 4 hrs followed by 2-deoxyglucose measured after 20 mins by fluorescence-based enzymatic assay relative to control. The method, boiled down: as §1
For test [3] the target is unchanged. The test is described as follows: Agonist activity at beta2 adrenergic receptor in rat L6 cell lysate assessed as increase in intracellular 2-deoxyglucose uptake at 100 uM preincubated for 4 hrs followed by 2-deoxyglucose measured after 20 mins by fluorescence-based enzymatic assay relative to control. The method, boiled down: as §1
The target in test [4] is Beta-2 adrenergic receptor (Rattus norvegicus, UniProt P10608). In words: Agonist activity at beta2 adrenergic receptor in rat L6 cell lysate assessed as increase in intracellular 2-deoxyglucose uptake preincubated for 4 hrs followed by 2-deoxyglucose addition measured after 20 mins by fluorescence-based enzymatic assay relative to control. The method, boiled down:
as §1

Test [5] deals with Beta-2 adrenergic receptor (Rattus norvegicus) (UniProt P10608). In words: Agonist activity at beta2 adrenergic receptor in rat L6 cell lysate assessed as increase in intracellular 2-deoxyglucose uptake at 0.1 to 100 uM preincubated for 4 hrs followed by 2-deoxyglucose measured after 20 mins by fluorescence-based enzymatic assay relative to higenamine. The method, boiled down:
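Differentiated L6 rat myotubes (2% horse serum, 6–8 days post-confluence) serum-starved, then exposed to sample in serum-free DMEM for 4 h; insulin 100 nM as positive control. Rinsed with KRPH buffer (pH 7.4), given 1 mM 2-deoxyglucose for 20 min, washed thrice, lysed in 0.05 M NaOH; lysate 2-deoxyglucose measured enzymatically by fluorescence.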

For test [6] the target is unchanged. The test is described as follows: Agonist activity at beta2 adrenergic receptor in rat L6 cell lysate assessed as increase in intracellular 2-deoxyglucose uptake at 10 to 100 uM preincubated for 4 hrs followed by 2-deoxyglucose measured after 20 mins by fluorescence-based enzymatic assay relative to control. The method, boiled down: as §1
Test [7] shares this target. The test is described as follows: Agonist activity at beta2 adrenergic receptor in rat L6 cell lysate assessed as increase in intracellular 2-deoxyglucose uptake at more than 5 uM preincubated for 4 hrs followed by 2-deoxyglucose measured after 20 mins by fluorescence-based enzymatic assay relative to control. The method, boiled down:
as §1

Active and inactive are the calls of the source. The rule behind the calls is not given here.

Chain of Beta-2 adrenergic receptor (P10608 whole entry): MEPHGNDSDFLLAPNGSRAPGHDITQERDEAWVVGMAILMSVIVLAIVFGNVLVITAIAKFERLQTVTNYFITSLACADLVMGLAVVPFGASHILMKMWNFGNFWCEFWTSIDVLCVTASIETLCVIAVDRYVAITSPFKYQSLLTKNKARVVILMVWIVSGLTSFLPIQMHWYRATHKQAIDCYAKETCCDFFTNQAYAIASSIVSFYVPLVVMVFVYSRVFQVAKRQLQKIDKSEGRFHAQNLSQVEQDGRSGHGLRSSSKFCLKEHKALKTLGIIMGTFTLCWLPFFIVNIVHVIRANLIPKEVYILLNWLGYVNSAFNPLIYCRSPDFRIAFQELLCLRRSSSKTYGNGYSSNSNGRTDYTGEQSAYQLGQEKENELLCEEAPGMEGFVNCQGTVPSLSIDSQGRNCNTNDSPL
Chain of Beta-2 adrenergic receptor (Rattus norvegicus) (P10608 whole entry, looked up): as the sequence (P10608 whole entry) above

On to `COc1ccc(CC2NCCc3cc(O)c(O)cc32)cc1` (stereo unspecified), for which the outcome in test [1] was Active.
Regarding `COc1cc2c(cc1O)CCNC2Cc1ccc(O)cc1` (stereo unspecified), the outcome in test [2] was Active. Besides, the fold change (FC) in test [3] was found to be 1.2.
One may read the EC50 as the concentration at which the effect is half-maximal. Turning to `OC[C@H]1O[C@@H](Oc2ccc(C[C@@H]3NCCc4cc(O)c(O)cc43)cc2)[C@H](O)[C@@H](O)[C@@H]1O`, in test [4], the EC50 was 1300 nM.
Take `CN1CCc2cc(O)c(O)cc2C1Cc1ccc(O)cc1` (stereo unspecified): the outcome in test [2] was Active. Besides, the fold change (FC) in test [3] is 1.2.
With `Oc1ccc(C[C@H]2NCCc3cc(O)c(O)cc32)cc1` [(+)-HIGENAMINE], in test [4], the EC50 is 4500 nM.
Take `COc1cc2c(cc1O)C(Cc1ccc(O)cc1)NCC2` (stereo unspecified): the fold change (FC) in test [2] was determined as 1.6. For the same compound, the Activity in test [5] was determined as 40%.
Regarding `Oc1ccc(C[C@@H]2NCCc3cc(O)c(O)cc32)cc1` [(-)-HIGENAMINE], in test [4], the EC50 came out at 600 nM.
As to `CNC[C@H](O)c1ccc(O)c(O)c1`, in test [6], the outcome was Active.
As to `COc1cc2c(cc1OC)C(Cc1ccc(O)cc1)NCC2` (stereo unspecified), the result in test [1] was Active.
For the compound `NC[C@H](O)c1ccc(O)c(O)c1`, the result in test [6] was Active.
In the case of `OC[C@H]1O[C@@H](Oc2ccc(C[C@H]3NCCc4cc(O)c(O)cc43)cc2)[C@H](O)[C@@H](O)[C@@H]1O`, in test [4], the EC50 was 9000 nM.
For the compound `Oc1ccc(CC2NCCc3cc(O)c(O)cc32)cc1` (stereo unspecified), the fold change (FC) in test [7] was > 2. The outcome in test [6] was Active.

The values are drawn from ChEMBL document CHEMBL4177625, “Ability of higenamine and related compounds to enhance glucose uptake in L6 cells” (Bioorg Med Chem, 2017).
